Data: ChEMBL document CHEMBL1135714, “New neplanocin analogues. 12. Alternative synthesis and antimalarial effect of (6'R)-6'-C-methylneplanocin A, a potent AdoHcy hydrolase inhibitor” (J Med Chem, 2002)
pIC50: −log10 of the molar value.

Experiments:
Plasmodium berghei [1] = test: Percent parasitaemia in tail blood smears from Plasmodium berghei infected ICR mice (Mus musculus) at 0.5-mg/kg/day after 4 days; format: functional
Method in brief: (§1)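 P. berghei NK 65-infected ICR mice, five per group. Compounds in DMSO were given intraperitoneally once daily for four consecutive days from day 0, at 0.1–20 mg/kg/day. Five infected DMSO-dosed mice served as controls. On day 4, Giemsa-stained tail-blood thin films were read by microscopy, with 1 × 10⁴ erythrocytes counted per film, to give % parasitemia.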

[2] = The compound was tested for survival of the ICR mice (infected with Plasmodium berghei) as a symptom indicative of toxicity on day 4, at different doses 20 mg/kg/day; format: functional, Mus musculus
Method in brief: (§2)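 P. berghei (NK 65 strain)-infected ICR mice, groups of five; compound in DMSO given intraperitoneally once daily for four consecutive days starting day 0; five infected DMSO-dosed mice as controls; survival counted on day 4 as toxicity indicator; Giemsa-stained tail blood smears, 1 × 10⁴ erythrocytes per film, for parasitemia.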

[3] = The compound was tested for the dose required to cause 50% suppression of Plasmodium berghei growth in mice.; format: functional, Mus musculus
Method in brief: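 Four-day suppressive test in ICR mice infected with P. berghei NK 65, five per group. DMSO solutions were injected intraperitoneally daily on days 0–3 at 0.1–20 mg/kg/day, against infected DMSO-dosed controls. Day-4 parasitemia came from Giemsa-stained tail-blood smears, 1 × 10⁴ erythrocytes per film. EC50 is the dose giving 50% suppression of parasite growth.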

Plasmodium berghei [4] = test: Parasitaemia (%) in tail blood smears of Plasmodium berghei infected ICR mice (Mus musculus) at 1.0 mg/kg/day after 4 days; format: functional; method in brief: as §1
[5] = The compound was tested for survival of the ICR mice (infected with Plasmodium berghei) as a symptom indicative of toxicity on day 4, at a dose of 2 mg/kg/day; format: functional, Mus musculus; method in brief: as §2
[6] = The compound was tested for survival of the ICR mice (infected with Plasmodium berghei) as a symptom indicative of toxicity on day 4, at a dose of 10 mg/kg/day; format: functional, Mus musculus; method in brief: as §2
Plasmodium berghei [7] = test: Parasitaemia (%) in tail blood smears of Plasmodium berghei infected ICR mice (Mus musculus) at 5 mg/kg/day after 4 days; format: functional; method in brief: as §1
[8] = The compound was tested for survival of the ICR mice (infected with Plasmodium berghei) as a symptom indicative of toxicity on day 4, at a dose of 5 mg/kg/day; format: functional, Mus musculus; method in brief: as §2
Plasmodium berghei [9] = test: Parasitaemia (%) in tail blood smears from Plasmodium berghei infected ICR mice (Mus musculus) at 0.1-mg/kg/day for 4 days; format: functional; method in brief: as §1
[10] = The compound was tested for survival of the ICR mice (infected with Plasmodium berghei) as a symptom indicative of toxicity on day 4, at a dose of 0.5 mg/kg/day; format: functional, Mus musculus; method in brief: as §2
Plasmodium berghei [11] = test: Parasitaemia (%) in tail blood smears of Plasmodium berghei infected ICR mice (Mus musculus) at 2 mg/kg/day after 4 days; format: functional; method in brief: as §1
[12] = The compound was tested for survival of the ICR mice (infected with Plasmodium berghei) as a symptom indicative of toxicity on day 4, at a dose of 0.1 mg/kg/day; format: functional, Mus musculus; method in brief: as §2
[13] = tested on: KATO III stomach cancer cell line; test: The compound was tested for cytotoxicity against the growth of human gastric carcinoma cell line ( KATO III ).; format: functional, cell-based
[14] = The compound was tested for survival of the ICR mice (infected with Plasmodium berghei) as a symptom indicative of toxicity on day 4, at a dose of 1.0 mg/kg/day; format: functional, Mus musculus; method in brief: as §2
Plasmodium falciparum = test: In vitro antimalarial activity against Plasmodium falciparum
Plasmodium berghei [15] = test: Parasitaemia (%) in tail blood smears from Plasmodium berghei infected ICR mice (Mus musculus) after 4 days; format: functional; method in brief: as §1
[16] = The compound was tested for survival of the ICR mice (infected with Plasmodium berghei) as a symptom indicative of toxicity on day 4, at a dose of 20 mg/kg/day; format: functional, Mus musculus; method in brief: as §2
Vero = test: The compound was tested for cytotoxicity against monkey kidney cell line ( Vero ).; format: functional, cell-based; conditions: Chlorocebus sabaeus
Plasmodium berghei [17] = test: Parasitaemia (%) in tail blood smears from Plasmodium berghei infected ICR mice (Mus musculus) at 0.5-mg/kg/day for 4 days; format: functional; method in brief: as §1
Plasmodium berghei [18] = test: Parasitaemia (%) in tail blood smears of Plasmodium berghei infected ICR mice (Mus musculus) at 10 mg/kg/day after 4 days; format: functional; method in brief: as §1
Plasmodium berghei [19] = test: Parasitaemia (%) in tail blood smears of Plasmodium berghei infected ICR mice (Mus musculus) at 20 mg/kg/day after 4 days; format: functional; method in brief: as §1
Plasmodium berghei [20] = test: Parasitaemia (%) in tail blood smears of Plasmodium berghei infected ICR mice (Mus musculus) at 0.5 mg/kg/day after 4 days; format: functional; method in brief: as §1
Plasmodium berghei [21] = test: Parasitaemia (%) in tail blood smears from Plasmodium berghei infected ICR mice (Mus musculus) at 0.1 mg/kg/day for 4 days; format: functional; method in brief: as §1

| Compound | EC50 [3] | Parasitemia (Plasmodium berghei [4]) | Survival [5] | Survival [6] | Parasitemia (Plasmodium berghei [7]) | Survival [8] | Parasitemia (Plasmodium berghei [9]) | Survival [10] | Parasitemia (Plasmodium berghei [11]) | Survival [12] | pIC50 [13] | Survival [14] | pIC50 (Plasmodium falciparum) | Parasitemia (Plasmodium berghei [15]) | Survival [16] | Parasitemia (Plasmodium berghei [18]) | also measured |
| --- | --- | --- | --- | --- | --- | --- | --- | --- | --- | --- | --- | --- | --- | --- | --- | --- | --- |
| Nc1ncnc2c1ncn2[C@@H]1C=C(CO)[C@@H](O)[C@H]1O [NEOPLANOCIN A] | > 5 mg/kg/day | 21% | 5 | 0 | 12% | 5 | 20% | 5 | 21% | 5 | 6.66 | 5 | 6.70 | 21% | – | – | Parasitemia (Plasmodium berghei [1]): 21%; Survival [2]: 0 |
| C[C@@H](O)C1=C[C@@H](n2cnc3c(N)ncnc32)[C@H](O)[C@@H]1O | 1 mg/kg/day | 10% | 5 | 5 | 2% | 5 | 21% | 5 | 5% | 5 | 5.96 | 5 | 7.00 | 21% | 2 | 2% | pIC50 (Vero): < 2.74; Parasitemia (Plasmodium berghei [17]): 21% |
| CCN(CC)CCCC(C)Nc1ccnc2cc(Cl)ccc12 (stereo not given) [CHLOROQUINE] | 1.8 mg/kg/day | 18% | 5 | 5 | 3% | 5 | – | 5 | 7% | 5 | – | 5 | – | 21% | 5 | 2% | Parasitemia (Plasmodium berghei [19]): 1%; Parasitemia (Plasmodium berghei [20]): 20%; Parasitemia (Plasmodium berghei [21]): 21% |
